The source of these data is ChEMBL document CHEMBL1134309, “O-Phosphonatomethylcholine, its analogues, alkyl esters, and their biological activity” (J Med Chem, 2001).

In assay [1] the test system is NCI-H460. Put plainly: In vitro cytotoxic activity against nonsmall cell lung carcinoma (NCI-H460) cells assayed by inhibition of [3H]-labeled thymidine incorporation. The format is functional, cell-based. Conditions: Homo sapiens. The essentials: (§1)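 Human tumour lines in 10% FBS medium (HT-29 and MES-SA in McCoy's 5a; NCI-H460 in RPMI 1640; DU-145 in MEM/Earle's), 37 °C, 5% CO2. Trypsin/EDTA-harvested, plated at 1 × 10⁴ cells/well, attached ~4 h. Serial dilutions tested, 8 wells/concentration. [methyl-³H]thymidine, 0.25 μCi/well, added at 24 h, then 48 more h (72 h total). Cells Triton-lysed, filter-harvested, counted. IC50 is the average of 3–5 determinations.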
(Dividing cells build labelled thymidine or BrdU into new DNA.)

For assay [2], the system named is HT-29. As to the kind of experiment: In vitro cytotoxic activity against colon adenocarcinoma (HT-29) cells assayed by inhibition of [3H]-labeled thymidine incorporation. The format is functional, cell-based. Conditions: Homo sapiens. The essentials: as §1
Another assay concerns Lymphoma cell line. As to the kind of experiment: Percent decrease of Lymphoma mass of animals treated with the compound. Also on record: scale not given: the % may be the effect or the level left. The format is functional. The essentials:
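Male SD rats, 2 months old, ~300 g, 4 per group. 10⁶ SD lymphoma cells given s.c. to the right flank. From day 10, drug in PBS pH 7.2 (3 mL, 1 mg/mL) was injected once daily next to the tumour for 10 days; controls got PBS only. Rats were killed 24 h later and lymphomas weighed. Result is mean mass decrease versus controls.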

Assay [3] relates to MES-SA (Homo sapiens). Put plainly: In vitro cytotoxic activity against uterine sarcoma (MES-SA) cells assayed by inhibition of [3H]-labeled thymidine incorporation.
Assay [4] has as its system DU-145. Put plainly: In vitro cytotoxic activity against prostate carcinoma (DU-145) cells assayed by inhibition of [3H]-labeled thymidine incorporation. Conditions: Homo sapiens. The format is functional, cell-based. The essentials: as §1
Assay [5] concerns HT-29. Put plainly: In vitro cytotoxic activity against colon adenocarcinoma (HT-29) cells assayed by inhibition of [3H]-labeled thymidine incorporation; Not calculable. The format is functional, cell-based, Homo sapiens. The essentials:
as §1

Assay [6] concerns MES-SA (Homo sapiens). Put plainly: In vitro cytotoxic activity against uterine sarcoma (MES-SA) cells assayed by inhibition of [3H]-labeled thymidine incorporation; Not calculable.
Assay [7] concerns DU-145. As to the kind of experiment: In vitro cytotoxic activity against prostate carcinoma (DU-145) cells assayed by inhibition of [3H]-labeled thymidine incorporation; Not calculable. It is filed as functional, cell-based, Homo sapiens. The method, boiled down: as §1
Assay [8] relates to NCI-H460. As to the kind of experiment: In vitro cytotoxic activity against nonsmall cell lung carcinoma (NCI-H460) cells assayed by inhibition of [3H]-labeled thymidine incorporation; Not calculable. The format is functional, cell-based, Homo sapiens. The essentials: as §1

As to `CCCCCCCCCCCCCCCCOP(=O)([O-])COCC[N+](C)(C)C`, the IC50 (as a rule, the point on the concentration scale where inhibition reaches its midpoint) with NCI-H460 [1] stood at 15.7 µM; in the assay on HT-29 [2], 4760 nM; with MES-SA (Homo sapiens) [3], 2110 nM; in the assay with DU-145 [4], 17.2 µM. In the assay on Lymphoma cell line, this compound came in with an Activity of 41%.

As to `CCCCCCCCCCCCCCCOP(=O)([O-])COCC[N+](C)(C)C`, the IC50 was 18 µM in the assay on NCI-H460 [1], 9590 nM in the assay on MES-SA (Homo sapiens) [3], 19.9 µM in the assay on DU-145 [4] and “Not calculable” with HT-29 [5].

With `CCCCCCCCCCCCOP(=O)([O-])COCC[N+](C)(C)C`, the IC50 entry is “Not calculable” with MES-SA (Homo sapiens) [6], 138 µM in the assay with NCI-H460 [1], 133 µM in the assay with DU-145 [4] and “Not calculable” in the assay on HT-29 [5].

With `CCCCCCCCCCCCCCOP(=O)([O-])COCC[N+](C)(C)C`, the IC50 entry in the assay on MES-SA (Homo sapiens) [6] was “Not calculable”; with NCI-H460 [1], 40.3 µM; in the assay on HT-29 [2], 12200 nM; in the assay with DU-145 [7], “Not calculable”. This compound displayed an Activity in the assay with Lymphoma cell line of 30%.

For the compound `CCCCCCCCCCOP(=O)([O-])COCC[N+](C)(C)C`, the IC50 result in the assay with MES-SA (Homo sapiens) [6], with HT-29 [5], in the assay with NCI-H460 [8] and in the assay with DU-145 [7] was “Not calculable” throughout.

For `Nc1ccn([C@@H]2O[C@H](CO)[C@@H](O)C2(F)F)c(=O)n1` [GEMCITABINE], the IC50 with NCI-H460 [1] was determined as 0.0078 µM; in the assay on HT-29 [2] it was 3 nM; with MES-SA (Homo sapiens) [3], 9.2 nM; in the assay on DU-145 [4], 0.0356 µM.

Take `CCCCCCCCCCCCCCCCOP(=O)([O-])OCC[N+](C)(C)C` [MILTEFOSINE]: the IC50 in the assay on NCI-H460 [1] worked out at 6.62 µM; in the assay on HT-29 [2], 6150 nM; in the assay with MES-SA (Homo sapiens) [3], 5350 nM; in the assay on DU-145 [4] it was 24.9 µM.

On to `CC(=O)O[C@H]1C(=O)[C@@]2(C)[C@H]([C@H](OC(=O)c3ccccc3)[C@]3(O)C[C@H](OC(=O)[C@H](O)[C@@H](NC(=O)c4ccccc4)c4ccccc4)C(C)=C1C3(C)C)[C@]1(OC(C)=O)CO[C@@H]1C[C@@H]2O` [PACLITAXEL], for which the IC50 with NCI-H460 [1] turned out to be 0.00014 µM; with HT-29 [2], 0.16 nM; in the assay on MES-SA (Homo sapiens) [3] it was 0.04 nM.

Turning to `CC[C@]1(O)C[C@H]2CN(CCc3c([nH]c4ccccc34)[C@@](C(=O)OC)(c3cc4c(cc3OC)N(C=O)[C@H]3[C@@](O)(C(=O)OC)[C@H](OC(C)=O)[C@]5(CC)C=CCN6CC[C@]43[C@@H]65)C2)C1` [VINCRISTINE], the IC50 stood at 0.00013 µM with NCI-H460 [1], 0.01 nM in the assay with HT-29 [2], 0.02 nM with MES-SA (Homo sapiens) [3] and 0.00112 µM in the assay on DU-145 [4].
